In ChEMBL document CHEMBL1629485, “Lead identification of conformationally restricted β-lactam type combretastatin analogues: synthesis, antiproliferative activity and tubulin targeting effects” (Eur J Med Chem, 2010):
pIC50: −log10 of the molar value.

Assays:
MDA-MB-231 [1] = experiment: Cell cycle arrest in estrogen receptor deficient human MDA-MB-231 cells assessed as accumulation at S phase at 10 nM after 24 hrs using propidium iodide staining by flow cytometry relative to control; type: functional
How it was run: (§1)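 MDA-MB-231 cells in DMEM with 10% FBS and 2 mM L-glutamine, seeded at 18 × 10⁴ cells/mL. Exposed to test agent at the stated final concentration, or to 1% (v/v) ethanol vehicle, for 24, 48 or 72 h. Harvested by scraping and centrifugation, then RNase A treatment and propidium iodide DNA staining for at least 30 min at 37 °C. 10,000 cells per sample read at 488 nm by flow cytometry; mean ± SD of three experiments.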

MDA-MB-231 [2] = experiment: Cell cycle arrest in estrogen receptor deficient human MDA-MB-231 cells assessed as accumulation at G2/M phase at 10 uM after 72 hrs using propidium iodide staining by flow cytometry relative to control; type: functional; how it was run: as §1
MDA-MB-231 [3] = experiment: Cell cycle arrest in estrogen receptor deficient human MDA-MB-231 cells assessed as appearance of polyploidy at 10 uM after 72 hrs using propidium iodide staining by flow cytometry relative to control; type: functional
How it was run: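 MDA-MB-231 cells seeded at 18 × 10⁴ cells/mL and exposed to 1% (v/v) ethanol vehicle or compound at final concentrations (10 nM, 100 nM, 10 µM at all times; 1 µM also at 24 and 72 h). Cells harvested after 24, 48 or 72 h and treated with RNase A and propidium iodide for at least 30 min at 37 °C. 10,000 cells read at 488 nm by flow cytometry. Percent cells per phase reported, including polyploid; mean ± SD of three experiments.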

MDA-MB-231 [4] = experiment: Cell cycle arrest in estrogen receptor deficient human MDA-MB-231 cells assessed as accumulation at S phase at 10 nM after 48 hrs using propidium iodide staining by flow cytometry relative to control; type: functional; how it was run: as §1
MDA-MB-231 [5] = experiment: Cell cycle arrest in estrogen receptor deficient human MDA-MB-231 cells assessed as accumulation at G1 phase at 10 uM after 24 hrs using propidium iodide staining by flow cytometry relative to control; type: functional; how it was run: as §1
MDA-MB-231 [6] = experiment: Cell cycle arrest in estrogen receptor deficient human MDA-MB-231 cells assessed as accumulation at G1 phase at 10 nM after 24 hrs using propidium iodide staining by flow cytometry relative to control; type: functional; how it was run: as §1
MDA-MB-231 [7] = experiment: Antiproliferative activity against estrogen receptor deficient human MDA-MB-231 cells after 72 hrs by MTT assay; type: functional, cell-based; conditions: MDA-MB-231, 72 h
How it was run: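 MCF-7 grown in Eagle's MEM with 10% FBS, 2 mM L-glutamine, penicillin/streptomycin and 1% non-essential amino acids; MDA-MB-231 grown in DMEM with 10% FBS, 2 mM L-glutamine and penicillin/streptomycin. Seeded at 2.5 × 10⁴ cells/mL, 24 h at 37 °C. Ethanol-stock compound, 1 nM–100 μM, 72 h, ethanol 1% v/v vehicle. MTT at 1 mg/mL final, 2 h dark, 37 °C, DMSO solubilised. Viability vs untreated control. IC50 is mean of three experiments in triplicate.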

MDA-MB-231 [8] = experiment: Cell cycle arrest in estrogen receptor deficient human MDA-MB-231 cells assessed as accumulation at sub-G1 phase at 100 nM after 48 hrs using propidium iodide staining by flow cytometry relative to control; type: functional; how it was run: as §1
MDA-MB-231 [9] = experiment: Cell cycle arrest in estrogen receptor deficient human MDA-MB-231 cells assessed as accumulation at sub-G1 phase at 10 uM after 24 hrs using propidium iodide staining by flow cytometry relative to control; type: functional; how it was run: as §1
MDA-MB-231 [10] = experiment: Cell cycle arrest in estrogen receptor deficient human MDA-MB-231 cells assessed as accumulation at G1 phase at 10 uM after 48 hrs using propidium iodide staining by flow cytometry relative to control; type: functional; how it was run: as §1
MDA-MB-231 [11] = experiment: Cell cycle arrest in estrogen receptor deficient human MDA-MB-231 cells assessed as accumulation at S phase at 100 nM after 24 hrs using propidium iodide staining by flow cytometry relative to control; type: functional; how it was run: as §1
MDA-MB-231 [12] = experiment: Cell cycle arrest in estrogen receptor deficient human MDA-MB-231 cells assessed as accumulation at G1 phase at 100 nM after 48 hrs using propidium iodide staining by flow cytometry relative to control; type: functional; how it was run: as §1
MDA-MB-231 [13] = experiment: Cell cycle arrest in estrogen receptor deficient human MDA-MB-231 cells assessed as accumulation at G2/M phase at 100 nM after 24 hrs using propidium iodide staining by flow cytometry relative to control; type: functional; how it was run: as §1
MCF7 = experiment: Antiproliferative activity against human MCF7 cells expressing estrogen receptor after 72 hrs by MTT assay; type: functional, cell-based; conditions: MCF7, 72 h
MDA-MB-231 [14] = experiment: Cell cycle arrest in estrogen receptor deficient human MDA-MB-231 cells assessed as accumulation at G1 phase at 100 nM after 24 hrs using propidium iodide staining by flow cytometry relative to control; type: functional; how it was run: as §1
MDA-MB-231 [15] = experiment: Cell cycle arrest in estrogen receptor deficient human MDA-MB-231 cells assessed as accumulation at G2/M phase at 1 uM after 24 hrs using propidium iodide staining by flow cytometry relative to control; type: functional; how it was run: as §1
MDA-MB-231 [16] = experiment: Cell cycle arrest in estrogen receptor deficient human MDA-MB-231 cells assessed as accumulation at S phase at 10 uM after 24 hrs using propidium iodide staining by flow cytometry relative to control; type: functional; how it was run: as §1
MDA-MB-231 [17] = experiment: Cell cycle arrest in estrogen receptor deficient human MDA-MB-231 cells assessed as accumulation at S phase at 100 nM after 48 hrs using propidium iodide staining by flow cytometry relative to control; type: functional; how it was run: as §1
MDA-MB-231 [18] = experiment: Cell cycle arrest in estrogen receptor deficient human MDA-MB-231 cells assessed as accumulation at G2/M phase at 10 uM after 48 hrs using propidium iodide staining by flow cytometry relative to control; type: functional; how it was run: as §1
MDA-MB-231 [19] = experiment: Cell cycle arrest in estrogen receptor deficient human MDA-MB-231 cells assessed as accumulation at G2/M phase at 10 uM after 24 hrs using propidium iodide staining by flow cytometry relative to control; type: functional; how it was run: as §1
MDA-MB-231 [20] = experiment: Cell cycle arrest in estrogen receptor deficient human MDA-MB-231 cells assessed as accumulation at S phase at 1 uM after 72 hrs using propidium iodide staining by flow cytometry relative to control; type: functional; how it was run: as §1
MDA-MB-231 [21] = experiment: Cell cycle arrest in estrogen receptor deficient human MDA-MB-231 cells assessed as accumulation at sub-G1 phase at 10 nM after 72 hrs using propidium iodide staining by flow cytometry relative to control; type: functional; how it was run: as §1
MDA-MB-231 [22] = experiment: Cell cycle arrest in estrogen receptor deficient human MDA-MB-231 cells assessed as accumulation at G2/M phase at 100 nM after 48 hrs using propidium iodide staining by flow cytometry relative to control; type: functional; how it was run: as §1
MDA-MB-231 [23] = experiment: Cell cycle arrest in estrogen receptor deficient human MDA-MB-231 cells assessed as accumulation at sub-G1 phase at 10 nM after 48 hrs using propidium iodide staining by flow cytometry relative to control; type: functional; how it was run: as §1
MDA-MB-231 [24] = experiment: Cell cycle arrest in estrogen receptor deficient human MDA-MB-231 cells assessed as appearance of polyploidy at 10 nM after 48 hrs using propidium iodide staining by flow cytometry relative to control; type: functional; how it was run: as §1
MDA-MB-231 [25] = experiment: Cell cycle arrest in estrogen receptor deficient human MDA-MB-231 cells assessed as accumulation at G2/M phase at 10 nM after 48 hrs using propidium iodide staining by flow cytometry relative to control; type: functional; how it was run: as §1
MDA-MB-231 [26] = experiment: Cell cycle arrest in estrogen receptor deficient human MDA-MB-231 cells assessed as accumulation at G1 phase at 10 nM after 48 hrs using propidium iodide staining by flow cytometry relative to control; type: functional; how it was run: as §1

In the case of `COc1ccc(C2CC(=O)N2c2cc(OC)c(OC)c(OC)c2)cc1O` (configuration not stated), the Activity (MDA-MB-231 [1]) was 12.55%, the Activity (MDA-MB-231 [2]) was 21.81% and the Activity (MDA-MB-231 [3]) was 3.38%. It also gave an Activity (MDA-MB-231 [4]) of 13.36%, an Activity (MDA-MB-231 [5]) of 29.3% and an Activity (MDA-MB-231 [6]) of 48.33%. It also gave a pIC50 (MDA-MB-231 [7]) of 7.27, an Activity (MDA-MB-231 [8]) of 37.5% and an Activity (MDA-MB-231 [9]) of 3.18%. For the same molecule, the Activity (MDA-MB-231 [10]) was 14.44%, the Activity (MDA-MB-231 [11]) was 6.05% and the Activity (MDA-MB-231 [12]) was 10.76%. For the same molecule, the Activity (MDA-MB-231 [13]) was 59.43%, the pIC50 (MCF7) was 7.77 and the Activity (MDA-MB-231 [14]) was 18.95%. The Activity (MDA-MB-231 [15]) was 63.16%, the Activity (MDA-MB-231 [16]) was 3.72% and the Activity (MDA-MB-231 [17]) was 8.9%. It also gave an Activity (MDA-MB-231 [18]) of 27.25%, an Activity (MDA-MB-231 [19]) of 55.36% and an Activity (MDA-MB-231 [20]) of 7.76%. For the same molecule, the Activity (MDA-MB-231 [21]) was 15.25%, the Activity (MDA-MB-231 [22]) was 36.42% and the Activity (MDA-MB-231 [23]) was 11.57%. The Activity (MDA-MB-231 [24]) was 6.1%, the Activity (MDA-MB-231 [25]) was 23.71% and the Activity (MDA-MB-231 [26]) was 45.25%.
